Assay [1] has as its target T1, Polycomb protein EED (Homo sapiens, UniProt O75530). As to the kind of experiment: Inhibition of pyrrolidine inhibitor-based oregon-green probe binding to GST-tagged EED (unknown origin) after 1 hr by assay explorer integrated LanthaScreen TR-FRET assay. An outline of the steps:
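On the integrated platform, HPLC fractions were quantified by charged aerosol detection (calibrated with ketoprofen) and dissolved in DMSO to 10 mM stocks. An 11-point, 3-fold serial dilution followed. 50 nL of each dilution was pin-transferred into 10 µL assay buffer (0.5% DMSO final) and incubated 1 h at 25 °C. TR-FRET was read on EnVision, and activity was obtained by curve fitting.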

Assay [2] has as its target T1, Polycomb protein EED. As to the kind of experiment: Inhibition of pyrrolidine inhibitor-based oregon-green probe binding to GST-tagged EED (unknown origin) after 1 hr by LanthaScreen TR-FRET assay. An outline of the steps: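 Compounds were made, purified and tested conventionally as separate steps, under the same assay conditions as the integrated run. Compound in DMSO was added to assay buffer (0.5% DMSO final) and incubated 1 h at 25 °C. The TR-FRET signal was read on a plate reader, and activity was derived by curve fitting.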
In general terms: Time-resolved FRET reads energy transfer from a long-lived donor to a nearby acceptor.

24 compounds from ChEMBL document CHEMBL3992570, “Integrated Platform for Expedited Synthesis-Purification-Testing of Small Molecule Libraries” (ACS Med Chem Lett, 2017) can be followed below.

What is called IC50 is the concentration that gives 50% inhibition.

T1 sequence (O75530 whole entry): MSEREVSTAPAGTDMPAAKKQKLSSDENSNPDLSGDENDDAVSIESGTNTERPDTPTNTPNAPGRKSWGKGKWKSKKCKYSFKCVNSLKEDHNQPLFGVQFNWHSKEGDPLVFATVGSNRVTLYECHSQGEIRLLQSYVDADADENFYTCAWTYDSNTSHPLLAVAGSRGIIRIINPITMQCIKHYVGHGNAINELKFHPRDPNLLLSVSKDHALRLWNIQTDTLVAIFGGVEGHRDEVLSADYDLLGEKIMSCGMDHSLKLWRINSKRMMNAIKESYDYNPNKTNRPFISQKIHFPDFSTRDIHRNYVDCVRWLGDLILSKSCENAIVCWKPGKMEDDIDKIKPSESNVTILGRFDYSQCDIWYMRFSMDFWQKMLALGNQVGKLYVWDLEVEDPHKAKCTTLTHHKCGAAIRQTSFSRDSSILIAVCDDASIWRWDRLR

`CC(=O)NC1CCN(c2ccc([C@H]3CN(Cc4c(C)cccc4F)C[C@@H]3N(C)C)cc2)CC1`: the IC50 was 40 nM at Polycomb protein EED [1] and 160 nM at Polycomb protein EED [2]. Take `Cc1cccc(F)c1CN1C[C@H](c2ccc(N3CCn4ccnc4C3)cc2)[C@@H](N(C)C)C1`: the IC50 at Polycomb protein EED [1] was 70 nM; on Polycomb protein EED [2] it was 100 nM. In the case of `Cc1cc([C@H]2CN(Cc3c(C)cccc3F)C[C@@H]2N(C)C)ccc1C(=O)Nc1cccnc1`, the results for the IC50 on Polycomb protein EED [1] and at Polycomb protein EED [2] were 80 nM and 100 nM, respectively. `Cc1ccc(N2CCN(c3ccc([C@H]4CN(Cc5c(C)cccc5F)C[C@@H]4N(C)C)cc3)CC2)cc1`: the IC50 amounted to 150 nM at Polycomb protein EED [1] and 220 nM at Polycomb protein EED [2]. For `Cc1cccc(F)c1CN1C[C@H](c2ccc(N3CCN(c4ccccc4)CC3)cc2)[C@@H](N(C)C)C1`, the IC50 worked out at 50 nM on Polycomb protein EED [1] and 90 nM at Polycomb protein EED [2].

For the compound `Cc1cccc(F)c1CN1C[C@H](c2ccc(N3CCC(N(C)C)CC3)cc2)[C@@H](N(C)C)C1`, the IC50 at Polycomb protein EED [1] amounted to 40 nM; at Polycomb protein EED [2], 100 nM. For `Cc1cccc(F)c1CN1C[C@H](c2ccc(N3CCN(c4ccccc4S(C)(=O)=O)CC3)cc2)[C@@H](N(C)C)C1`, the IC50 on Polycomb protein EED [1] came to 70 nM; at Polycomb protein EED [2], 190 nM. For `Cc1cc([C@H]2CN(Cc3c(C)cccc3F)C[C@@H]2N(C)C)ccc1C(=O)NCc1ccncc1` the same measures were 70 nM and 110 nM. Regarding `Cc1cccc(F)c1CN1C[C@H](c2ccc(N3CCN(c4ccncc4)CC3)cc2)[C@@H](N(C)C)C1`, the IC50 on Polycomb protein EED [1] and on Polycomb protein EED [2] was 10 nM each time. Consider `Cc1cc([C@H]2CN(Cc3c(C)cccc3F)C[C@@H]2N(C)C)ccc1C(=O)NCc1ccccn1`, for which the results for the IC50 at Polycomb protein EED [1] and on Polycomb protein EED [2] were 70 nM and 80 nM, respectively.

`Cc1cc([C@H]2CN(Cc3c(C)cccc3F)C[C@@H]2N(C)C)ccc1C(=O)N(C)C`: the IC50 on Polycomb protein EED [1] came to 110 nM; at Polycomb protein EED [2], 180 nM. For `Cc1cc([C@H]2CN(Cc3c(C)cccc3F)C[C@@H]2N(C)C)ccc1C(=O)N1CCN(CCO)CC1` the same measures were 270 nM and 380 nM. Take `Cc1ccc(S(=O)(=O)N2CCN(c3ccc([C@H]4CN(Cc5c(C)cccc5F)C[C@@H]4N(C)C)cc3)CC2)cc1`: the figures for the IC50 at Polycomb protein EED [1] and at Polycomb protein EED [2] were 50 nM and 80 nM, respectively.

As to `Cc1cccc(F)c1CN1C[C@H](c2ccc(N3CCN(S(=O)(=O)c4cccc(F)c4)CC3)cc2)[C@@H](N(C)C)C1`, the IC50 stood at 40 nM at Polycomb protein EED [1] and 50 nM on Polycomb protein EED [2].

Take `CC(=O)N[C@H]1CCN(c2ccc([C@H]3CN(Cc4c(C)cccc4F)C[C@@H]3N(C)C)cc2)C1`: the IC50 on Polycomb protein EED [1] came to 90 nM; on Polycomb protein EED [2], 240 nM. Compound `CC(=O)N[C@@H]1CCN(c2ccc([C@H]3CN(Cc4c(C)cccc4F)C[C@@H]3N(C)C)cc2)C1` gave an IC50 on Polycomb protein EED [1] of 160 nM.

Turning to `CCN(CC)C(=O)c1ccc([C@H]2CN(Cc3c(C)cccc3F)C[C@@H]2N(C)C)cc1C`, the IC50 on Polycomb protein EED [1] turned out to be 100 nM; at Polycomb protein EED [2], 250 nM. With `Cc1cccc(F)c1CN1C[C@H](c2ccc(N3CCC(N4CCOCC4)CC3)cc2)[C@@H](N(C)C)C1`, the IC50 at Polycomb protein EED [1] is 40 nM; on Polycomb protein EED [2], 60 nM. For `Cc1cccc(F)c1CN1C[C@H](c2ccc(N3CCC(C#N)CC3)cc2)[C@@H](N(C)C)C1` the same measures were 70 nM and 140 nM.

As to `Cc1cccc(F)c1CN1C[C@H](c2ccc(N3CCC(C)CC3)cc2)[C@@H](N(C)C)C1`, the IC50 was determined as 40 nM on Polycomb protein EED [1] and 140 nM at Polycomb protein EED [2].

Take `Cc1cccc(F)c1CN1C[C@H](c2ccc(N(C)C3CCN(C)CC3)cc2)[C@@H](N(C)C)C1`: the IC50 at Polycomb protein EED [1] came out at 90 nM; on Polycomb protein EED [2], 350 nM. Turning to `Cc1cc([C@H]2CN(Cc3c(C)cccc3F)C[C@@H]2N(C)C)ccc1C(=O)NCCN(C)C`, the IC50 amounted to 80 nM on Polycomb protein EED [1] and 150 nM on Polycomb protein EED [2]. On the same counts, the results for `Cc1cccc(F)c1CN1C[C@H](c2ccc(N3CCN(c4nccs4)CC3)cc2)[C@@H](N(C)C)C1` are 30 nM and 40 nM. For `Cc1cc([C@H]2CN(Cc3c(C)cccc3F)C[C@@H]2N(C)C)ccc1C(=O)N1CCN(C)CC1`, the IC50 on Polycomb protein EED [1] was found to be 260 nM; on Polycomb protein EED [2] it was 480 nM.
